Experiments:
[1] = biological target: T1, Adrenergic receptor alpha-1 (Rattus norvegicus, UniProt P15823+P23944+P43140); assay: Displacement of [3H]-prazosin from alpha1-adrenergic receptor in rat cerebral cortex by liquid scintillation counting; type: tissue-based
T1 sequence (P15823 whole entry): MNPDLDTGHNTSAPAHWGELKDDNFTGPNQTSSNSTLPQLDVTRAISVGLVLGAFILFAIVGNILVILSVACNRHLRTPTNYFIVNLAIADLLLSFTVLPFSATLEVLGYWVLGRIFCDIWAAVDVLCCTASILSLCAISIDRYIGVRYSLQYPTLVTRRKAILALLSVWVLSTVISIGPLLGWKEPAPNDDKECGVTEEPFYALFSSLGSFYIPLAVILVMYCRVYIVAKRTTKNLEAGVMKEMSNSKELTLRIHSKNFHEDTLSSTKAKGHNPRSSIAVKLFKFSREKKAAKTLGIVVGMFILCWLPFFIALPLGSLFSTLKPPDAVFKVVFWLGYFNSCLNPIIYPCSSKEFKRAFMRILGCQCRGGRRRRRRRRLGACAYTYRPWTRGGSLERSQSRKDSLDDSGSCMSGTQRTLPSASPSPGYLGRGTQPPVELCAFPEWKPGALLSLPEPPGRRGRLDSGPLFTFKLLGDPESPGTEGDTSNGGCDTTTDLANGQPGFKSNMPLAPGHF
T1 sequence (P23944 whole entry): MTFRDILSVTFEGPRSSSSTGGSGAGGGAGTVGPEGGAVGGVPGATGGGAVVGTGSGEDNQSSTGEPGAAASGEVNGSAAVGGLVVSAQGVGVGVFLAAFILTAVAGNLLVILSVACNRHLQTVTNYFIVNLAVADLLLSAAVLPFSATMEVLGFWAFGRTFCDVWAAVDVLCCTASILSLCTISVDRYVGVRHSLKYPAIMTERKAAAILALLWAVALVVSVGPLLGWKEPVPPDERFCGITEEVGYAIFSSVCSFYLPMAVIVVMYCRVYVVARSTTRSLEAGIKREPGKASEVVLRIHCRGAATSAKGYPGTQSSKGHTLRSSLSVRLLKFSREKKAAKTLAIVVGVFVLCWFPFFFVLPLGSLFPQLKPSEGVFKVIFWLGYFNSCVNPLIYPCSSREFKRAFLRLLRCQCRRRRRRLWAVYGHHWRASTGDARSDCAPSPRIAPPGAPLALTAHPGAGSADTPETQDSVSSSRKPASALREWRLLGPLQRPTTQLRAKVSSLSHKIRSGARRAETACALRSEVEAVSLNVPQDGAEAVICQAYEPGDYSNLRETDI
T1 sequence (P43140 whole entry): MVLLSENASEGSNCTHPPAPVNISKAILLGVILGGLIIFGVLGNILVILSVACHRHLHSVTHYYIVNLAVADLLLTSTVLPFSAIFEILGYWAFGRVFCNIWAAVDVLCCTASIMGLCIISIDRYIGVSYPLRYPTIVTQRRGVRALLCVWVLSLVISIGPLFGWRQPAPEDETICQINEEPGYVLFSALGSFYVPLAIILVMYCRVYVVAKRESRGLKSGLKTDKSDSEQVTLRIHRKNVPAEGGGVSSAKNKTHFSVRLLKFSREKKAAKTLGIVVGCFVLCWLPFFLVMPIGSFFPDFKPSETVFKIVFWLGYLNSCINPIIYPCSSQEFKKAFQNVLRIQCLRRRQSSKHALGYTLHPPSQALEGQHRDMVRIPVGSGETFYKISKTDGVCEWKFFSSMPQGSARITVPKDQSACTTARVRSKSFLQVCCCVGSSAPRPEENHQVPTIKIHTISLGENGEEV
Method in brief: (§1)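 Rat cerebral cortex was homogenised in ice-cold 50 mM Tris-HCl pH 7.6 and spun at 20,000 g for 20 min at 0–4 °C, then washed once. Radioligands: [3H]prazosin 0.2 nM for α1, [3H]clonidine 2 nM for α2, [3H]CGP-12177 0.2 nM for β1. Test compounds were run at 7–8 concentrations from 10^-11 to 10^-4 M. Nonspecific binding was defined with phentolamine (α1), clonidine (α2) or propranolol (β1). Counting was by liquid scintillation, in duplicate. Ki was derived by Cheng–Prusoff from 2–3 experiments.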

[2] = biological target: T2, Adrenergic receptor alpha-2 (Rattus norvegicus, UniProt P22086+P19328+P22909); assay: Displacement of [3H]clonidine from alpha2-adrenergic receptor in rat cerebral cortex by liquid scintillation counting; type: tissue-based; method in brief: as §1
T2 sequence (P22086 whole entry): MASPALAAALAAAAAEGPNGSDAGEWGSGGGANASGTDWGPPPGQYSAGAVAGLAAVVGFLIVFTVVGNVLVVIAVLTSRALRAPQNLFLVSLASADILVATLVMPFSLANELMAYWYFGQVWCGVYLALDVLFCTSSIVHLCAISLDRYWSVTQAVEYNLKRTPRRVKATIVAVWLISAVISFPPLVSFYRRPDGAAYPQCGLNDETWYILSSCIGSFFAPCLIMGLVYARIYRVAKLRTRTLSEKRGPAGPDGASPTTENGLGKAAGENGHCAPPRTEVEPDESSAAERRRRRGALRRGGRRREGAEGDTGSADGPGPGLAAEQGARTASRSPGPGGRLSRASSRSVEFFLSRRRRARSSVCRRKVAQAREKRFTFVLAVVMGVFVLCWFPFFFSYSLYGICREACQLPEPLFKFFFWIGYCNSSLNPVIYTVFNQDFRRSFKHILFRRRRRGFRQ
T2 sequence (P19328 whole entry): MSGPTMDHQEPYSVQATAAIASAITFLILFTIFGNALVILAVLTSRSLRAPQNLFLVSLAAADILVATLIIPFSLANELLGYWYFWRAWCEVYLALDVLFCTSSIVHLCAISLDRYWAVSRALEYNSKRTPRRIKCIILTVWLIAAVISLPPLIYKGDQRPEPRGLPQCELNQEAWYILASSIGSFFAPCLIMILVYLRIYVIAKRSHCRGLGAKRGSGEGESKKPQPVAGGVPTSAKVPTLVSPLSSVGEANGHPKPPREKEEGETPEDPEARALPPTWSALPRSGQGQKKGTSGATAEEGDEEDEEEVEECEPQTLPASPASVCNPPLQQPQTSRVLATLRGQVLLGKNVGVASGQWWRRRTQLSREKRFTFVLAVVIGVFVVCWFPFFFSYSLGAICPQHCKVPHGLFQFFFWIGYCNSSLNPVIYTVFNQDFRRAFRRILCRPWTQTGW
T2 sequence (P22909 whole entry): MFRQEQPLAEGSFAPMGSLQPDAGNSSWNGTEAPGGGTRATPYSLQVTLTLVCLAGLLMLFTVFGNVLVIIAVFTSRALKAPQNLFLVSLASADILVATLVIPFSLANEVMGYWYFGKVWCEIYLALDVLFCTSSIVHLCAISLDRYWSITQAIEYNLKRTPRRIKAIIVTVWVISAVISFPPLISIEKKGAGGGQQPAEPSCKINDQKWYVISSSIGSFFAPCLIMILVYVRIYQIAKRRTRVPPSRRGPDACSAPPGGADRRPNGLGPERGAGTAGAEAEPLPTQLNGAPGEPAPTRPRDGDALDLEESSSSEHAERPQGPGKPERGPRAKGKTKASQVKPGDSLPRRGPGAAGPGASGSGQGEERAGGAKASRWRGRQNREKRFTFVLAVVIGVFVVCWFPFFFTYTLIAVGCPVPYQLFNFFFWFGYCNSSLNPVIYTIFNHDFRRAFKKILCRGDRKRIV

Ki [1] | Ki [2] | Structure (SMILES)
18 nM | 4260 nM | COc1ccccc1N1CCN(CC(O)COc2cccc3c(=O)c4ccccc4oc23)CC1.Cl (racemic)
506 nM | 450 nM | Cl.Cl.Cl.O=c1c2ccc(Cl)cc2oc2c(OCC(O)CN3CCN(CCOc4ccccc4)CC3)cccc12 (racemic)
1100 nM | 3400 nM | Cl.Cl.Cl.O=c1c2ccc(Cl)cc2oc2c(OCC(O)CN3CCN(C/C=C/c4ccccc4)CC3)cccc12 (racemic)

The remaining lines, values behind:

Structure (SMILES) | Ki [1] | Ki [2]
COc1ccccc1N1CCN(CCCOc2cccc3c(=O)c4ccccc4oc23)CC1.Cl | 4 nM | 695 nM
COc1ccccc1N1CCN(CC(COc2cccc3c(=O)c4ccccc4oc23)OC(C)=O)CC1.Cl (racemic) | 50 nM | 2100 nM
Cl.Cl.Cl.O=c1c2ccc(Cl)cc2oc2c(OCC(O)CN3CCN(Cc4ccccc4)CC3)cccc12 (racemic) | 614 nM | 7700 nM
Cl.Cl.O=c1c2ccccc2oc2c(OCC(O)CN3CCN(C/C=C/c4ccccc4)CC3)cccc12 (racemic) | 677 nM | 634 nM

— ChEMBL document CHEMBL2311390, “Synthesis and preliminary evaluation of pharmacological properties of some piperazine derivatives of xanthone” (Bioorg Med Chem, 2013)
